Calls of active or inactive are those of the source. No cut-off for these calls is given here.
How the values were obtained:
Plasmodium berghei [1] = experiment: Antimalarial activity against trophozoite Plasmodium berghei infected in mouse assessed as increase in mean survival time at 320 mg/kg, sc administered as single dose 72 hrs after parasite infection; type: functional; conditions: route subcutaneous
How it was run: (§1)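 Mice were infected with P. berghei trophozoites and given one subcutaneous dose of test compound 72 h later. The read-out was the increase in mean survival time of treated over control animals (MSTT vs MSTC); prolongation of 2.5 days was taken as significant, and a 12-day minimum mean survival was required for activity. Survivors at 60 days without parasitemia counted as cured. The maximum dose was 640 mg/kg.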

Plasmodium berghei [2] = experiment: Antimalarial activity against trophozoite Plasmodium berghei infected in mouse assessed as increase in mean survival time at 640 mg/kg, sc administered as single dose 72 hrs after parasite infection; type: functional; conditions: route subcutaneous; how it was run: as §1
Plasmodium berghei [3] = experiment: Antimalarial activity against trophozoite Plasmodium berghei infected in mouse assessed as increase in mean survival time at 160 mg/kg, sc administered as single dose 72 hrs after parasite infection; type: functional; conditions: route subcutaneous; how it was run: as §1
Plasmodium gallinaceum [4] = experiment: Antimalarial activity against Plasmodium gallinaceum infected in chick assessed as increase in mean survival time at 80 mg/kg, sc administered as single dose 72 hrs after parasite infection; conditions: route subcutaneous
Plasmodium gallinaceum [5] = experiment: Antimalarial activity against Plasmodium gallinaceum infected in chick assessed as increase in mean survival time at 320 mg/kg, sc administered as single dose 72 hrs after parasite infection; conditions: route subcutaneous
Plasmodium gallinaceum [6] = experiment: Antimalarial activity against Plasmodium gallinaceum infected in chick assessed as increase in mean survival time at 160 mg/kg, sc administered as single dose 72 hrs after parasite infection; conditions: route subcutaneous
Mus musculus [7] = experiment: Toxicity in trophozoite Plasmodium berghei infected in sc dosed mouse administered as single dose 72 hrs after parasite infection; type: organism-based; conditions: in vivo
How it was run: (§2)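 Mice were infected with P. berghei trophozoites and given one subcutaneous dose of test compound 72 h later, up to a maximum of 640 mg/kg. Mean survival time of treated mice was compared with untreated controls. A 2.5-day prolongation counted as significant, and activity required a mean survival of at least 12 days. Cure meant 60-day survival without parasitemia.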

Gallus gallus (chicken) [8] = experiment: Toxicity in Plasmodium gallinaceum infected in chick at 640 mg/kg, sc administered as single dose 72 hrs after parasite infection; conditions: in vivo
Plasmodium gallinaceum [9] = experiment: Antimalarial activity against Plasmodium gallinaceum infected in chick assessed as increase in mean survival time at 640 mg/kg, sc administered as single dose 72 hrs after parasite infection; conditions: route subcutaneous
Plasmodium berghei [10] = experiment: Antimalarial activity against trophozoite Plasmodium berghei infected in mouse assessed as increase in mean survival time administered as single dose 72 hrs after parasite infection; type: functional, organism-based; how it was run: as §2
Plasmodium gallinaceum [11] = experiment: Antimalarial activity against Plasmodium gallinaceum infected in chick assessed as increase in mean survival time at 480 mg/kg, sc administered as single dose 72 hrs after parasite infection; conditions: route subcutaneous
Plasmodium gallinaceum [12] = experiment: Antimalarial activity against Plasmodium gallinaceum infected in chick assessed as increase in mean survival time at 240 mg/kg, sc administered as single dose 72 hrs after parasite infection; conditions: route subcutaneous
Mus musculus [13] = experiment: Toxicity in trophozoite Plasmodium berghei infected in mouse at 640 mg/kg, sc administered as single dose 72 hrs after parasite infection; type: organism-based; set-up: dose 640 mg/kg, route subcutaneous; conditions: in vivo; how it was run: as §2
Plasmodium berghei [14] = experiment: Antimalarial activity against trophozoite Plasmodium berghei infected in mouse assessed as increase in mean survival time at 80 mg/kg, sc administered as single dose 72 hrs after parasite infection; type: functional; conditions: route subcutaneous; how it was run: as §1
Plasmodium berghei [15] = experiment: Antimalarial activity against trophozoite Plasmodium berghei infected in mouse assessed as increase in mean survival time at 40 mg/kg, sc administered as single dose 72 hrs after parasite infection; type: functional; conditions: route subcutaneous; how it was run: as §1
Plasmodium berghei [16] = experiment: Antimalarial activity against trophozoite Plasmodium berghei infected in mouse assessed as increase in mean survival time at 20 mg/kg, sc administered as single dose 72 hrs after parasite infection; type: functional; conditions: route subcutaneous; how it was run: as §1
Plasmodium berghei [17] = experiment: Antimalarial activity against trophozoite Plasmodium berghei infected in mouse assessed as increase in mean survival time at 10 mg/kg, sc administered as single dose 72 hrs after parasite infection; type: functional; conditions: route subcutaneous; how it was run: as §1
Gallus gallus (chicken) [18] = experiment: Toxicity in Plasmodium gallinaceum infected in chick at 480 mg/kg, sc administered as single dose 72 hrs after parasite infection; conditions: in vivo

Structure (SMILES): Nc1nnc(-c2ccc3c(c2)OCO3)c(N)n1
- T/C (Plasmodium berghei [1]): 12.2
- T/C (Plasmodium berghei [2]): 15.4
- T/C (Plasmodium berghei [3]): 7.1
- T/C (Plasmodium gallinaceum [4]): 1.7
- T/C (Plasmodium gallinaceum [5]): 3.2
- T/C (Plasmodium gallinaceum [6]): 3.2

Structure (SMILES): Cc1ccc(-c2nnc(N)nc2N)cc1C
- MST (Plasmodium berghei [2]): 4.9 days

Structure (SMILES): Cc1nnc(S)nc1S
- Activity (Mus musculus [7]): Toxic
- Activity (Gallus gallus (chicken) [8]): Toxic
- T/C (Plasmodium gallinaceum [9]): 4.4

Structure (SMILES): CN(C)/C=N/c1nnc(-c2ccc3c(c2)OCO3)c(/N=C/N(C)C)n1
- MST (Plasmodium berghei [2]): 5.9 days
- Activity (Plasmodium berghei [10]): inactive
- T/C (Plasmodium gallinaceum [11]): 1.5

Structure (SMILES): Nc1nnc(-c2cccc(C(F)(F)F)c2)c(N)n1
- MST (Plasmodium berghei [2]): 4.6 days
- T/C (Plasmodium gallinaceum [12]): 2.2
- T/C (Plasmodium gallinaceum [5]): 1.5

Structure (SMILES): CS(=O)(=O)c1ccc(-c2nnc(N)nc2N)cc1
- Activity (Mus musculus [7]): Toxic

Structure (SMILES): Nc1nnc(-c2ccccc2)c(-c2ccccc2)n1
- Activity (Mus musculus [7]): Toxic

Structure (SMILES): CSc1nnc(C)c(SC)n1
- Activity (Mus musculus [7]): Toxic

Structure (SMILES): Cc1nnc(N)nc1C
- MST (Plasmodium berghei [2]): 4.2 days
- Activity (Plasmodium berghei [10]): inactive

Structure (SMILES): Cc1ccc(-c2nnc(N)nc2N)cc1Cl
- T/C (Plasmodium berghei [2]): 9.9

Structure (SMILES): COc1ccc(-c2nnc(/N=C/N(C)C)nc2/N=C/N(C)C)cc1OC
- Activity (Plasmodium berghei [10]): inactive

Structure (SMILES): COc1ccc(-c2nnc(NC(=O)Nc3ccccc3)nc2N)cc1OC
- Activity (Plasmodium berghei [10]): inactive

Structure (SMILES): N#C/C(=N/NC(=N)N)c1cccs1.O=[N+]([O-])O
- Activity (Mus musculus [7]): Toxic

Structure (SMILES): Cc1ccc(S(=O)(=O)NC(=O)Nc2nnc(-c3ccc4c(c3)OCO4)c(N)n2)cc1
- Activity (Plasmodium berghei [10]): inactive

Structure (SMILES): Nc1nnc(-c2ccc(C(F)(F)F)cc2)c(N)n1
- T/C (Plasmodium berghei [1]): 0
- Activity (Mus musculus [13]): Toxic
- T/C (Plasmodium berghei [2]): 0
- T/C (Plasmodium berghei [3]): 0
- T/C (Plasmodium berghei [14]): 0
- T/C (Plasmodium berghei [15]): 12.8
- T/C (Plasmodium berghei [16]): 12.8
- T/C (Plasmodium berghei [17]): 6.8
- Activity (Gallus gallus (chicken) [18]): Toxic
- T/C (Plasmodium gallinaceum [9]): 9.9
- T/C (Plasmodium gallinaceum [11]): 9.9
- T/C (Plasmodium gallinaceum [12]): 6.4

Structure (SMILES): COc1ccc(-c2nnc(N)nc2N)cc1OC
- MST (Plasmodium berghei [1]): 10.1 days
- MST (Plasmodium berghei [2]): 11.7 days
- T/C (Plasmodium gallinaceum [5]): 7

Structure (SMILES): Cc1n[nH]c(=S)[nH]c1=O
- Activity (Mus musculus [7]): Toxic

Source: ChEMBL document CHEMBL3272167, “Antimalarials. 3. 1,2,4-Triazines” (J Med Chem, 1976)
